Measured values from article PMC5940653 (Leukemia, 2018).

Tested on: STAT3/5 phosphorylation in NK-S1 cells
Test: Wash-out assay
Format: cell-based
Conditions: NK-S1, 1.0 μM pre-treatment for 2 h
Summary of the method: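 NK-S1 cells were grown in DMEM with 10% FBS and 10% equine serum, seeded at 2.5 × 10^6 per well, and exposed to 1.0 µM test compound or DMSO for 2 h. Cells were washed twice in PBS and resuspended in complete medium without inhibitor. They were harvested at washout and 0.5, 1, 2 and 4 h later. Phospho- and total STAT3/5 were immunoblotted, 15 μg protein per lane.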

SMILES: C[C@@H]1CCN(C(=O)CC#N)C[C@@H]1N(C)c1ncnc2[nH]ccc12 [Tofacitinib]
- recovery of phosphorylated STAT3/5 activity post inhibitor washout: within half an hour
